Data from ChEMBL document CHEMBL1811814, “Synthesis and evaluation of indole, pyrazole, chromone and pyrimidine based conjugates for tumor growth inhibitory activities--development of highly efficacious cytotoxic agents” (Eur J Med Chem, 2010).

Key:
Assay type in all cases: functional
Design in all cases: scale not given: the % may be the effect or the level left
CCRF-CEM = assay: Growth inhibition of human CCRF-CEM cells assessed tumor cell growth at 10^-5 M
In short: (§1)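 NCI 60-human-tumor-cell-line panel screen. Each compound was tested at a single concentration of 10^-5 M, and percent growth of tumor cells was recorded for each cell line. Growth inhibition was expressed from these percent-growth values.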

HL-60(TB) = assay: Growth inhibition of human HL-60(TB) cells assessed tumor cell growth at 10^-5 M
In short: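 HL-60(TB), part of the 60-line panel, tested at a single concentration of 10^-5 M. The read-out is percent tumor cell growth relative to untreated growth.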

K562 = assay: Growth inhibition of human K562 cells assessed tumor cell growth at 10^-5 M; in short: as §1
MOLT-4 = assay: Growth inhibition of human MOLT4 cells assessed tumor cell growth at 10^-5 M; in short: as §1
[1] = Growth inhibition of human […] cells assessed tumor cell growth at 10^-5 M; in short: as §1
SR = assay: Growth inhibition of human SR cells assessed tumor cell growth at 10^-5 M
In short: (§2)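 Single-dose screen at 10^-5 M across the 60 human tumor cell line panel, run to NCI standards. The value is the percent growth of each cell line in the presence of compound. Compounds active at this dose moved on to five-concentration testing (10^-4 to 10^-8 M).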

A549 = assay: Growth inhibition of human A549 cells assessed tumor cell growth at 10^-5 M; in short: as §1
EKVX = assay: Growth inhibition of human EKVX cells assessed tumor cell growth at 10^-5 M; in short: as §1
HOP-62 = assay: Growth inhibition of human HOP62 cells assessed tumor cell growth at 10^-5 M; in short: as §1
HOP-92 = assay: Growth inhibition of human HOP92 cells assessed tumor cell growth at 10^-5 M; in short: as §1
NCI-H226 = assay: Growth inhibition of human NCI-H226 cells assessed tumor cell growth at 10^-5 M; in short: as §1
NCI-H23 = assay: Growth inhibition of human NCI-H23 cells assessed tumor cell growth at 10^-5 M; in short: as §1
NCI-H322M = assay: Growth inhibition of human NCI-H322M cells assessed tumor cell growth at 10^-5 M; in short: as §1
NCI-H460 = assay: Growth inhibition of human NCI-H460 cells assessed tumor cell growth at 10^-5 M; in short: as §1
NCI-H522 = assay: Growth inhibition of human NCI-H522 cells assessed tumor cell growth at 10^-5 M; in short: as §1
COLO 205 = assay: Growth inhibition of human COLO205 cells assessed tumor cell growth at 10^-5 M; in short: as §1
HCC 2998 = assay: Growth inhibition of human HCC2998 cells assessed tumor cell growth at 10^-5 M; in short: as §1
HCT-116 = assay: Growth inhibition of human HCT116 cells assessed tumor cell growth at 10^-5 M; in short: as §1
HCT-15 = assay: Growth inhibition of human HCT15 cells assessed tumor cell growth at 10^-5 M; in short: as §1
HT-29 = assay: Growth inhibition of human HT-29 cells assessed tumor cell growth at 10^-5 M; in short: as §1
KM12 = assay: Growth inhibition of human KM12 cells assessed tumor cell growth at 10^-5 M; in short: as §1
SW-620 = assay: Growth inhibition of human SW620 cells assessed tumor cell growth at 10^-5 M; in short: as §2
SF-268 = assay: Growth inhibition of human SF268 cells assessed tumor cell growth at 10^-5 M; in short: as §1
SF-295 = assay: Growth inhibition of human SF295 cells assessed tumor cell growth at 10^-5 M; in short: as §1
SF-539 = assay: Growth inhibition of human SF539 cells assessed tumor cell growth at 10^-5 M; in short: as §1
SNB-19 = assay: Growth inhibition of human SNB19 cells assessed tumor cell growth at 10^-5 M; in short: as §2
SNB-75 = assay: Growth inhibition of human SNB75 cells assessed tumor cell growth at 10^-5 M; in short: as §2
U-251 = assay: Growth inhibition of human U251 cells assessed tumor cell growth at 10^-5 M; in short: as §2
LOX IMVI = assay: Growth inhibition of human LOXIMVI cells assessed tumor cell growth at 10^-5 M; in short: as §1
Malme-3M = assay: Growth inhibition of human MALME-3M cells assessed tumor cell growth at 10^-5 M; in short: as §1
M14 = assay: Growth inhibition of human M14 cells assessed tumor cell growth at 10^-5 M; in short: as §1
MDA-MB-435 = assay: Growth inhibition of human MDA-MB-435 cells assessed tumor cell growth at 10^-5 M; in short: as §1
SK-MEL-2 = assay: Growth inhibition of human SK-MEL-2 cells assessed tumor cell growth at 10^-5 M; in short: as §1
SK-MEL-28 = assay: Growth inhibition of human SK-MEL-28 cells assessed tumor cell growth at 10^-5 M; in short: as §1
SK-MEL-5 = assay: Growth inhibition of human SK-MEL-5 cells assessed tumor cell growth at 10^-5 M; in short: as §1
UACC-257 = assay: Growth inhibition of human UACC257 cells assessed tumor cell growth at 10^-5 M; in short: as §2
UACC-62 = assay: Growth inhibition of human UACC62 cells assessed tumor cell growth at 10^-5 M; in short: as §2
IGROV-1 = assay: Growth inhibition of human IGROV1 cells assessed tumor cell growth at 10^-5 M; in short: as §1
OVCAR-3 = assay: Growth inhibition of human OVCAR3 cells assessed tumor cell growth at 10^-5 M; in short: as §1
OVCAR-4 = assay: Growth inhibition of human OVCAR4 cells assessed tumor cell growth at 10^-5 M; in short: as §1
OVCAR-5 = assay: Growth inhibition of human OVCAR5 cells assessed tumor cell growth at 10^-5 M; in short: as §1
OVCAR-8 = assay: Growth inhibition of human OVCAR8 cells assessed tumor cell growth at 10^-5 M; in short: as §1
NCI/ADR-RES = assay: Growth inhibition of human NCI/ADR-RES cells assessed tumor cell growth at 10^-5 M; in short: as §1
SK-OV-3 = assay: Growth inhibition of human SKOV3 cells assessed tumor cell growth at 10^-5 M; in short: as §1
786-0 = assay: Growth inhibition of human 786-0 cells assessed tumor cell growth at 10^-5 M; in short: as §1
A498 = assay: Growth inhibition of human A498 cells assessed tumor cell growth at 10^-5 M; in short: as §1
ACHN = assay: Growth inhibition of human ACHN cells assessed tumor cell growth at 10^-5 M; in short: as §1
CAKI-1 = assay: Growth inhibition of human Caki1 cells assessed tumor cell growth at 10^-5 M; in short: as §1
RXF 393 = assay: Growth inhibition of human RXF393 cells assessed tumor cell growth at 10^-5 M; in short: as §1
SN12C = assay: Growth inhibition of human SN12C cells assessed tumor cell growth at 10^-5 M; in short: as §1
TK-10 = assay: Growth inhibition of human TK10 cells assessed tumor cell growth at 10^-5 M; in short: as §2
UO-31 = assay: Growth inhibition of human UO31 cells assessed tumor cell growth at 10^-5 M; in short: as §2
PC-3 = assay: Growth inhibition of human PC3 cells assessed tumor cell growth at 10^-5 M; in short: as §1
DU-145 = assay: Growth inhibition of human DU145 cells assessed tumor cell growth at 10^-5 M; in short: as §1
MCF7 = assay: Growth inhibition of human MCF7 cells assessed tumor cell growth at 10^-5 M; in short: as §1
MDA-MB-231 = assay: Growth inhibition of human MDA-MB-231 cells assessed tumor cell growth at 10^-5 M; in short: as §1
[2] = Growth inhibition of human Hs 578T cells assessed tumor cell growth at 10^-5 M; in short: as §1
BT-549 = assay: Growth inhibition of human BT549 cells assessed tumor cell growth at 10^-5 M; in short: as §1
T47D = assay: Growth inhibition of human T47D cells assessed tumor cell growth at 10^-5 M; in short: as §2
MDA-MB-468 = assay: Growth inhibition of human MDA-MB-468 cells assessed tumor cell growth at 10^-5 M; in short: as §1

**Q.** With `O=C1C(=Cc2cn(Cc3ccccc3)c3ccccc23)C(=O)N(Cc2ccccc2)C(=O)N1Cc1ccccc1` as the molecule, how does the Activity (CCRF-CEM) read?
**A.** 117.9%

**Q.** And the Activity (HL-60(TB))?
**A.** 96.4%

**Q.** What about the Activity (K562) of the same molecule?
**A.** 81.4%

**Q.** What about the Activity (MOLT-4) of the same molecule?
**A.** 95.2%

**Q.** And the Activity [1]?
**A.** 93.2%

**Q.** What about the Activity (SR) of the same molecule?
**A.** 87.2%

**Q.** What about the Activity (A549) of the same molecule?
**A.** 80%

**Q.** What about the Activity (EKVX) of the same molecule?
**A.** 97.5%

**Q.** And the Activity (HOP-62)?
**A.** 85.4%

**Q.** And the Activity (HOP-92)?
**A.** 90.9%

**Q.** What about the Activity (NCI-H226) of the same molecule?
**A.** -49.4%

**Q.** And the Activity (NCI-H23)?
**A.** 87.7%

**Q.** What about the Activity (NCI-H322M) of the same molecule?
**A.** 105%

**Q.** And the Activity (NCI-H460)?
**A.** 36%

**Q.** What about the Activity (NCI-H522) of the same molecule?
**A.** 87.6%

**Q.** What about the Activity (COLO 205) of the same molecule?
**A.** 26.4%

**Q.** And the Activity (HCC 2998)?
**A.** 97.4%

**Q.** What about the Activity (HCT-116) of the same molecule?
**A.** 76.1%

**Q.** What about the Activity (HCT-15) of the same molecule?
**A.** 85.7%

**Q.** And the Activity (HT-29)?
**A.** 110.8%

**Q.** What about the Activity (KM12) of the same molecule?
**A.** 100.7%

**Q.** What about the Activity (SW-620) of the same molecule?
**A.** 100.6%

**Q.** And the Activity (SF-268)?
**A.** 87.5%

**Q.** What about the Activity (SF-295) of the same molecule?
**A.** 34.3%

**Q.** What about the Activity (SF-539) of the same molecule?
**A.** 83.5%

**Q.** And the Activity (SNB-19)?
**A.** 87.1%

**Q.** And the Activity (SNB-75)?
**A.** 44.9%

**Q.** And the Activity (U-251)?
**A.** 75.6%

**Q.** And the Activity (LOX IMVI)?
**A.** 87.1%

**Q.** What about the Activity (Malme-3M) of the same molecule?
**A.** 104.8%

**Q.** What about the Activity (M14) of the same molecule?
**A.** 103.5%

**Q.** What about the Activity (MDA-MB-435) of the same molecule?
**A.** 108.2%

**Q.** What about the Activity (SK-MEL-2) of the same molecule?
**A.** 83.9%

**Q.** What about the Activity (SK-MEL-28) of the same molecule?
**A.** 109.5%

**Q.** What about the Activity (SK-MEL-5) of the same molecule?
**A.** 104.1%

**Q.** And the Activity (UACC-257)?
**A.** 52.9%

**Q.** What about the Activity (UACC-62) of the same molecule?
**A.** 53.1%

**Q.** What about the Activity (IGROV-1) of the same molecule?
**A.** 75.7%

**Q.** And the Activity (OVCAR-3)?
**A.** 97.7%

**Q.** And the Activity (OVCAR-4)?
**A.** 57.3%

**Q.** And the Activity (OVCAR-5)?
**A.** -7.2%

**Q.** And the Activity (OVCAR-8)?
**A.** 83.5%

**Q.** What about the Activity (NCI/ADR-RES) of the same molecule?
**A.** 105.7%

**Q.** What about the Activity (SK-OV-3) of the same molecule?
**A.** 47.7%

**Q.** And the Activity (786-0)?
**A.** 93.2%

**Q.** And the Activity (A498)?
**A.** -95.7%

**Q.** And the Activity (ACHN)?
**A.** 86.2%

**Q.** What about the Activity (CAKI-1) of the same molecule?
**A.** 94.6%

**Q.** And the Activity (RXF 393)?
**A.** 57.6%

**Q.** And the Activity (SN12C)?
**A.** 101.3%

**Q.** What about the Activity (TK-10) of the same molecule?
**A.** 40.6%

**Q.** What about the Activity (UO-31) of the same molecule?
**A.** 73.3%

**Q.** What about the Activity (PC-3) of the same molecule?
**A.** 90.3%

**Q.** And the Activity (DU-145)?
**A.** 110.4%

**Q.** And the Activity (MCF7)?
**A.** 80.2%

**Q.** What about the Activity (MDA-MB-231) of the same molecule?
**A.** 89.3%

**Q.** What about the Activity [2] of the same molecule?
**A.** 90.7%

**Q.** And the Activity (BT-549)?
**A.** 118.1%

**Q.** What about the Activity (T47D) of the same molecule?
**A.** 51.6%

**Q.** And the Activity (MDA-MB-468)?
**A.** -71.7%
